Screening results (PubChem BioAssay)
Compounds with a hit are over-represented: about 9.5% of the library has one in this group of screens.
M1 antag – antagonists of rat M1 muscarinic receptor. Muscarinic acetylcholine receptor M1 (Rattus norvegicus), P08482. CHO-M1 cells, Fluo-4 calcium, ACh EC80 antagonist mode; active compounds read low. B-score at 10 µM. AID 628, 2007. 64,000 compounds, 3.4% hits;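 active = calcium fluorescence response, raw or row-and-column corrected B-score, differing from the plate sample mean either way at a set confidence level, mostly lower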
Htt clearance – clearance of mutant huntingtin inclusions, primary screen, imaging, HeLa Exon1htt(103Q)mCFP, confocal imaging; aggregate imaging; zero = plate's median compound well; inhibition, % at 1.5 µM; 47,000 compounds, 0.42% hits; AID 853, 2007;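 active = inhibition of aggregate fluorescence above about 70%, also judged a hit by eye on the cell image, limit read from the data, passing the limit was not always enough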;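 also: cells exposed to compound for three days before fixation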
Jurkat tox 60K – cytotoxicity toward Jurkat T cells, primary screen, cytotoxicity control, cell-based, Jurkat E6.1, 60K MLSMR library | 56,000 compounds, 1.2% hits | Jurkat E6.1 viability, ATP luminescence, 48 h | inhibition, % at 4 µM | AID 463, 2006;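 active = inhibition above the mean inhibition of all tested compounds plus 3 SD, cut at about 28% in these data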
D1 allo mod – D1 CRE-luciferase signal change, two-sided – cell-based, HEK293 D1, dopamine EC30, D1 allosteric modulator project, primary screen | D(1A) dopamine receptor (Homo sapiens), P21728 | B-score at 10 µM | 58,000 compounds, 5.9% hits | dopamine EC30 potentiation; actives deviate in either direction;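 active = luminescence count or its row- and column-corrected plate score outside the 99.7% band of the plate's sample wells, on either side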
Target sequence (P21728 whole entry, looked up): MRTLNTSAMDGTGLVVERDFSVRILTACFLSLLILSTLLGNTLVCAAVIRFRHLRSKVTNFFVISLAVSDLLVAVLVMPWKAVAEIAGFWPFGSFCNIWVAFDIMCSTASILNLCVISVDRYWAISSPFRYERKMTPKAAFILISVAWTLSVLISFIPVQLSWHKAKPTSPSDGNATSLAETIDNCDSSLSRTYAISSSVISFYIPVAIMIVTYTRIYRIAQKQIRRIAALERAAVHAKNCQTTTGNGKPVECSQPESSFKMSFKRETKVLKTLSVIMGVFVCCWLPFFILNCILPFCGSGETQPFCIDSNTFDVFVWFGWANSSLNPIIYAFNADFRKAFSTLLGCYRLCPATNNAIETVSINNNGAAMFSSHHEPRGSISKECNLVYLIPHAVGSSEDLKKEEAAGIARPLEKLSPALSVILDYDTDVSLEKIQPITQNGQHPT
M1 agonist – M1 muscarinic receptor agonists, primary screen, CHO-M1 cells, Fluo-4 calcium, agonist mode; Muscarinic acetylcholine receptor M1; Fluo-4 calcium fluorescence; active compounds read high; B-score at 10 µM; 64,000 compounds, 3% hits;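 active = fluorescence rise, raw or as B-score row- and column-corrected plate score, outside the 99.7% band of its plate's samples, either direction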
HEK293 NFkB inh – inhibitors of PMA/ionomycin-induced NF-kB reporter, primary screen, antigen receptor NF-kB inhibitor project, cell-based, HEK-293 luciferase reporter, luminescence; HEK-293 NF-kB luciferase reporter; inhibition, % at 3 µM; 62,000 compounds, 0.21% hits; AID 465, 2006;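 active = inhibition above the mean of all tested compounds plus 3 SD, cut at about 40% in these data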;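 also: 0% = stimulated DMSO wells and 100% = 10 µM reference inhibitor 5653914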
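Reagent: PMA plus ionomycin mix as NF-kB-activating stimulus. Assay system: NF-kB luciferase reporter HEK-293 cells. Technique: luminescence from luciferase substrate reagent. Incubation: 1 h compound pre-incubation, 16 h PMA/ionomycin at 37 °C. Benchmarks: DMSO only as uninhibited control, 10 µM reference inhibitor as full inhibition. Repeats: tested once.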
M1 antag confirm – rat M1 muscarinic receptor antagonists, confirmation, CHO cells, Fluo-4 calcium, duplicate. shares compounds with M1 antag. AID 677, 2007. ACh EC80 antagonism; active compounds read low. 1,700 compounds, 43% hits. calcium response (max-min fluorescence) at 10 µM;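 active = calcium response below the same-plate mean of wells given acetylcholine alone at its 80%-effect dose, minus 3 SD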;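 also: raw fluorescence intensity difference in arbitrary instrument units and not normalized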
mGluR4 antag – human mGluR4 response to M1 antagonist hits, M1 allosteric modulator project, cell-based, antagonist mode, secondary assay 1; CHO-mGluR4 calcium flux, Fluo-4 fluorescence, glutamate EC80; active compounds read low; AID 678, 2007; shares compounds with M1 antag; 1,700 compounds, 0.9% hits; fluorescence response (max-min) at 10 µM;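 active = fluorescence response below the plate's average for near-maximal glutamate wells, less 3 SD of those wells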;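 also: raw unnormalized fluorescence span taken in the window right after glutamate addition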
An asterisk follows results filed as active; / = not tested or not shown.

SMILES	M1 antag	Htt clearance	Jurkat tox 60K	D1 allo mod	M1 agonist	HEK293 NFkB inh	M1 antag confirm	mGluR4 antag
COC(=O)c1cc(-c2ccccc2)n[nH]1	-0.27	/	2	0.41	-0.41	8	/	/
CCCCNC(=O)N1CCOCCOCCN(C(=O)NCCCC)CCOCC1	-2.3*	-10	/	-0.064	0.059	/	589	244
COC(=O)c1ccccc1NC(=O)N1CCN(C/C=C/c2ccccc2)CC1	-4.1*	2	-7	2.3	0.12	4	507	238
CCCCCC(=O)Nc1ccc(N2CCN(CC)CC2)c(Cl)c1	-11*	/	-1	-4.6*	0.38	2	46*	259
CC(C)OCCCNC(=O)c1cc2c(s1)CS(=O)(=O)C2	-4.6*	/	/	-0.62	-0.0011	3	625	239
CCOc1ccc2ccccc2c1C(=O)Nc1cc(=O)n(C)c(=O)n1C	-0.34	/	1	0.061	0.62	16	/	/
O=C(CN(c1ccccc1)S(=O)(=O)c1ccccc1)N1CCN(Cc2ccc3c(c2)OCO3)CC1	-4.1*	/	6	-0.45	-0.099	15	436*	242
COc1ccc(CN(C(=O)CSc2nnc(-c3c[nH]c4ccccc34)o2)c2ccc(F)cc2)cc1OC	/	55	/	/	/	/	/	/
COc1ccc(-c2[nH]c(-c3cccc(OC)c3)nc2SCC(=O)NCc2ccco2)cc1	-3.1*	0	-3	-0.01	-1.1	2	574	210
Cc1ccc2c(c1)NC(=O)C(CC(=O)NCCN(CC(C)C)CC(C)C)O2 (stereo unspecified)	-5.6*	-12	-8	-0.68	0.82	5	305*	248
O=C(NCC1CCCO1)C1CCC(N2C(=O)c3ccccc3C2=O)CC1 (stereo unspecified)	-1.2	/	-2	-0.14	-0.5	15	/	/
CCOC(=O)N1CCN(C(=O)C2CCC(CNS(=O)(=O)c3ccc(Cl)cc3)CC2)CC1 (stereo unspecified)	-2.9*	-25	-2	-0.37	0.22	8	543	274
COc1cccc(C2(O)CCN(C(=O)Cc3cccnc3)CC2)c1	/	-36	/	/	/	/	/	/
COc1ccc(Cl)c(N2CCN(CCCNC(=O)Nc3ccc(C)cc3)CC2)c1	-1.6	28	2	/	-0.0052	18	/	/
COc1cccc(C2C(C(N)=O)=C(C)Nc3nc(-c4ccccc4Cl)nn32)c1 (stereo unspecified)	0.5	/	1	-2	0.62	23	/	/
CCc1ccc(NC(=O)CC2C(=O)Nc3c2c(=O)n(C)c(=O)n3C)cc1 (stereo unspecified)	/	16	/	/	/	/	/	/
O=C(Nc1nc(-c2ccc3c(c2)OCO3)cs1)C1COc2ccccc2O1 (stereo unspecified)	-0.32	/	-3	/	-0.81	6	/	/
CCOC(=O)c1cnc(C(C)(C)C)[nH]c1=O	-0.26	/	-6	-0.32	-0.0095	2	/	/
O=c1c2ccccc2[nH]c(=S)n1CCN1CCN(Cc2ccccc2)CC1	-4.2*	/	3	-3.3	-0.26	9	508*	176
COc1ccc(N(CC(O)Cn2nnc3ccccc32)S(=O)(=O)c2ccc(C)cc2)cc1 (stereo unspecified)	-0.79	10	-2	-1	-1.1	9	/	/
CC1(C)Cc2c(sc3c2C2=NCCN2C=N3)CS1	-5.4*	/	/	/	-0.36	/	411*	254
COc1ccc(-c2cc3nc(C)c(CCC(=O)N4CCCCC4)c(C)n3n2)c(OC)c1	-0.0045	/	0	-0.061	0.55	7	/	/
Cc1cc(C(=O)OCC(=O)Nc2cc(C(F)(F)F)ccc2N2CCOCC2)c(C)o1	-0.29	-2	-1	-0.12	0.13	23	/	/
CCCc1nnc(SCC(=O)N2CCCC(C)C2)n1CC1CCCO1 (stereo unspecified)	/	-30	/	/	/	/	/	/
COc1ccc(CCNC(=O)CCSc2nc(-c3ccco3)cc(C(F)(F)F)n2)cc1OC	0.077	47	3	3.3	0.44	4	/	/
SMILES	M1 antag	Htt clearance	Jurkat tox 60K	D1 allo mod	M1 agonist	HEK293 NFkB inh	M1 antag confirm	mGluR4 antag
CN1C(=O)NC(c2ccc(O)cc2)C(C(=O)c2cccs2)C1(O)C(F)(F)F (stereo unspecified)	-3.3*	8	-5	-0.9	-0.041	12	433	183
Cc1ccc(Cn2c(SCCN3CCCCC3)nc3c2c(=O)[nH]c(=O)n3C)cc1	-1.9*	-43	-1	-0.35	0.015	14	457*	232
O=C(CNC1CCCCCC1)Nc1ccc(S(=O)(=O)NC2CC2)cc1	-4.8*	32	6	-0.045	-0.96	1	182*	255
O=C(Nc1ccccc1-c1ccccc1)NC1CCN(CC(=O)N2CCOCC2)CC1	-6*	0	7	0.12	0.81	15	323*	242
CC1=CC(C)(C)N=C(Nc2ccc(C)cc2)S1	-5*	/	3	/	-0.13	-1	275*	218
CC1CCN(CC(C)OC(=O)c2ccc3c(c2)OCCO3)CC1 (stereo unspecified)	-12*	/	5	-0.38	0.041	10	92*	240
CCn1c(=O)cc(SCC(=O)N2CCN(C3CCCCC3)CC2)c2ccccc21	-5.1*	-87	/	-0.046	-1.1	22	256*	226
Cn1c(SCC(=O)N2CCOCC2)nc2sc3c(c2c1=O)CCCC3	-2.6	/	-1	0.012	-0.0068	20	/	/
CCCCN(CC)CCNc1c(N2CCN(C(=O)OCC)CC2)c(=O)c1=O	-2.1*	7	-3	/	-0.0065	5	608	234
COCCN(C(=O)COc1ccccc1)c1nnc(-c2cccnc2)s1	-2.7*	/	-6	-0.63	-0.34	4	560	181
COC(=O)c1ccc(NC2=CC(=O)CC(C)(C)C2)cc1	0.004	/	0	-0.65	-0.035	9	/	/
COc1ccc(NC(=O)C2CCCCN2CC(=O)OCc2ccccc2)cc1OC (stereo unspecified)	-2.7*	/	-5	0.072	-1	7	610	210
CC(CN1CCCCC1)OC(=O)c1ccc2c(c1)OCO2 (stereo unspecified)	-2.7*	-8	-2	-0.048	1.1	-1	457	221
CCCN(CCC)CCCNC(=O)c1cc2c(=O)n(C)c3ccccc3c2n1C	-4.4*	/	-1	0.25	0.052	23	441*	243
COc1cc(NC(=O)CSc2nnc(C)s2)cc(OC)c1	-0.14	-3	-3	0.61	-1	10	/	/
O=C(Nc1ccccc1)c1cccnc1N1CCOCC1	-3.3*	/	-7	-0.39	0.53	-16	709	258
NC(=O)C1CCCN(S(=O)(=O)c2ccc(Br)cc2)C1 (stereo unspecified)	0.078	/	0	-0.17	0.42	0	/	/
